From ChEMBL document CHEMBL1127388, “Synthesis and structure-activity relationships in a series of antiinflammatory corticosteroid analogues, halomethyl androstane-17 beta-carbothioates and -17 beta-carboselenoates” (1994)

What was measured:
Assay type in all cases: functional
[1] = organism: Homo sapiens; assay: Tested for human vasoconstrictor activity relative to fluocinolone acetonide (100)
[2] = system: Mus musculus; assay: Systemic corticosteroid activity after topical application relative to fluocinolone acetonide in mice.
How it was run: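 Mice (25–30 g), nine groups of 10, given topical steroid in acetone daily for seven consecutive days; reference fluocinolone acetonide daily doses 0.47, 1.9, 7.5 and 30 µg; vehicle controls. Day after last dose, Et₂O vapor stress 1 min, re-anaesthetised with Et₂O; blood of two mice pooled; plasma corticosterone read fluorimetrically; potency from log daily dose vs corticosterone.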

[3] = system: Mus musculus; assay: Topical anti-inflammatory activity relative to fluocinolone acetonide in mice.
How it was run: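 Croton oil ear test in mice (22–28 g), nine groups of 10; steroid dissolved in croton oil (2 vol)/EtOH (20)/Et₂O (78), 0.02 mL to inner aspect of both ears; reference doses 0.015, 0.06, 0.25, 1 µg; untreated-oil controls; ears weighed after 6 h; potency from log dose vs ear weight.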

[4] = system: Rattus norvegicus; assay: Topical anti-inflammatory activity relative to fluocinolone acetonide in rats.
How it was run: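 Modified Tonelli croton oil ear test: rats (54–70 g), 7 groups of 10; graded steroid doses in croton oil (5 vol)/EtOH (20)/Et₂O (75), 0.04 mL to inner aspect of both ears (reference 0.06, 0.25, 1 µg); control gets unmedicated oil. After 6 h, CO₂ kill, ears weighed separately; relative potency by ANOVA on log dose and ear weight.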

[5] = system: Rattus norvegicus; assay: Systemic corticosteroid activity after topical application relative to fluocinolone acetonide in rats.
How it was run: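 Rats (170–200 g), seven groups of six, fur clipped, ca. 2 cm² dorsal area dosed once daily for seven days with steroid in acetone (0.02 mL; reference 0.5, 2, 8 µg). Day after final dose: Et₂O stress 1 min, 20 min later pentobarbitone i.p., cardiac blood; fluorimetric plasma corticosterone or adrenal weights; potency from log daily dose.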

| Compound | Activity [1] | Activity [2] | Activity [3] | Activity [4] | Activity [5] |
| --- | --- | --- | --- | --- | --- |
| CCCC(=O)O[C@]1(C(=O)SCF)[C@H](C)CC2C3C[C@H](F)C4=CC(=O)C=C[C@]4(C)[C@@]3(F)[C@@H](O)C[C@@]21C (stereo partly specified) | 299 | 0.7 | 55 | 55 |  |
| C=C1CC2C3CCC4=CC(=O)C=C[C@]4(C)[C@@]3(F)[C@@H](O)C[C@]2(C)[C@@]1(OC(=O)CC)C(=O)SCCl (stereo partly specified) | 365 | 2 | 42 | 12 | 0.8 |
| CCC(=O)O[C@]1(C(=O)SCCl)CCC2C3CCC4=CC(=O)C=C[C@]4(C)[C@@]3(F)[C@@H](O)C[C@@]21C (stereo partly specified) | 916 | 100 | 20 |  |  |
| CC(=O)O[C@]1(C(=O)SCF)[C@H](C)CC2C3C[C@H](F)C4=CC(=O)C=C[C@]4(C)[C@@]3(F)[C@@H](O)C[C@@]21C (stereo partly specified) | 392 | 2.9 | 76 | 88 | 3 |
| CCC(=O)O[C@]1(C(=O)SCF)[C@@H](C)CC2C3CCC4=CC(=O)C=C[C@]4(C)[C@H]3[C@@H](O)C[C@@]21C (stereo partly specified) | 800 |  | 50 | 44 | 5.1 |
| C=C1CC2C3CCC4=CC(=O)C=C[C@]4(C)[C@@]3(F)[C@@H](O)C[C@]2(C)[C@@]1(OC(=O)CC)C(=O)[Se]CCl (stereo partly specified) | 200 | 2 | 40 | 16 |  |
| CCC(=O)O[C@]1(C(=O)SCBr)[C@@H](C)CC2C3CCC4=CC(=O)C=C[C@]4(C)[C@@]3(F)[C@@H](O)C[C@@]21C (stereo partly specified) | 254 |  |  |  |  |
| CCC(=O)O[C@]1(C(=O)SCI)[C@@H](C)CC2C3CCC4=CC(=O)C=C[C@]4(C)[C@@]3(F)[C@@H](O)C[C@@]21C (stereo partly specified) | 41 |  |  |  |  |
| CCC(=O)O[C@]1(C(=O)SCCl)[C@@H](C)CC2C3CCC4=CC(=O)C=C[C@]4(C)[C@@]3(F)[C@@H](O)C[C@@]21C (stereo partly specified) | 1469 | 44 | 41 | 36 | 0.9 |
| C=C1CC2C3CCC4=CC(=O)C=C[C@]4(C)[C@@]3(F)[C@@H](O)C[C@]2(C)[C@@]1(OC(=O)CC)C(=O)[Se]C (stereo partly specified) | 187 |  | 27 | 19 | <0.2 |
| CCC(=O)O[C@]1(C(=O)SCCl)[C@@H](C)CC2C3CCC4=CC(=O)C=C[C@]4(C)[C@H]3[C@@H](O)C[C@@]21C (stereo partly specified) | 295 |  | 27 | 29 | 1.4 |
| C=C1CC2C3CCC4=CC(=O)C=C[C@]4(C)[C@@]3(F)[C@@H](O)C[C@]2(C)[C@@]1(OC(=O)CC)C(=O)SCF (stereo partly specified) | 1497 | 44 | 41 | 20 | 2.5 |
| C=C1CC2C3C[C@H](F)C4=CC(=O)C=C[C@]4(C)[C@@]3(F)[C@@H](O)C[C@]2(C)[C@@]1(OC(=O)CC)C(=O)SCF (stereo partly specified) | 1048 | >100 | 197 |  |  |
| CCCC(=O)O[C@]1(C(=O)SCCl)[C@@H](C)CC2C3CCC4=CC(=O)C=C[C@]4(C)[C@@]3(F)[C@@H](O)C[C@@]21C (stereo partly specified) | 143 |  |  |  |  |
| CCC(=O)O[C@]1(C(=O)SCF)[C@@H](C)CC2C3CCC4=CC(=O)C=C[C@]4(C)[C@@]3(F)[C@@H](O)C[C@@]21C (stereo partly specified) | 1262 | 450 | 89 | 39 | 13 |
| CCC(=O)O[C@]1(C(=O)SCF)CCC2C3CCC4=CC(=O)C=C[C@]4(C)[C@@]3(F)[C@@H](O)C[C@@]21C (stereo partly specified) | 1984 | 149 | 63 | 39 | 1.5 |
| CCC(=O)O[C@]1(C(=O)SCF)[C@H](C)CC2C3CCC4=CC(=O)C=C[C@]4(C)[C@@]3(F)[C@@H](O)C[C@@]21C (stereo partly specified) | 653 |  |  |  |  |
| CCC(=O)O[C@]1(C(=O)SCCl)[C@H](C)CC2C3C[C@H](F)C4=CC(=O)C=C[C@]4(C)[C@@]3(F)[C@@H](O)C[C@@]21C (stereo partly specified) | 124 | 0.04 | 56 | 29 | <0.02 |
| CC(=O)O[C@]1(C(=O)SCCl)[C@@H](C)CC2C3CCC4=CC(=O)C=C[C@]4(C)[C@@]3(F)[C@@H](O)C[C@@]21C (stereo partly specified) | 544 | 14.7 | 59 | 24 | 0.5 |
| C=C1CC2C3C[C@H](F)C4=CC(=O)C=C[C@]4(C)[C@@]3(F)[C@@H](O)C[C@]2(C)[C@@]1(OC(=O)CC)C(=O)SCCl (stereo partly specified) | 170 | >100 | 108 |  |  |
| CCC(=O)O[C@]1(C(=O)SCF)CCC2C3C[C@H](F)C4=CC(=O)C=C[C@]4(C)[C@H]3[C@@H](O)C[C@@]21C (stereo partly specified) | 697 | >200 | 56 | 97 |  |
| CC(=O)O[C@]1(C(=O)SCF)[C@@H](C)CC2C3CCC4=CC(=O)C=C[C@]4(C)[C@@]3(F)[C@@H](O)C[C@@]21C (stereo partly specified) | 1388 |  | 67 | 40 | 13.5 |
| CC1(C)O[C@@H]2C[C@H]3[C@@H]4C[C@H](F)C5=CC(=O)C=C[C@]5(C)[C@@]4(F)[C@@H](O)C[C@]3(C)[C@]2(C(=O)CO)O1 [FLUOCINOLONE ACETONIDE] | 100 | 100 | 100 | 100 | 100 |
| CCC(=O)O[C@]1(C(=O)SCF)[C@H](C)C[C@H]2[C@@H]3C[C@H](F)C4=CC(=O)C=C[C@]4(C)[C@@]3(F)[C@@H](O)C[C@@]21C [FLUTICASONE PROPIONATE] | 945 | 1 | 113 | 85 | 1.5 |
